Laboratory results taken from PMC7187372 (Journal of Clinical Pharmacology, 2019).

Tests used:
[1] = test system: Hedgehog pathway marker glioma‐associated oncogene homolog 1 (GLI1); conditions: plasma exposures at doses ≥100 mg QD; cited from earlier work
[2] = cited from earlier work
[3] = Healthy volunteer population PK model; assay type: in vivo, human
Method in brief: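 Model built from noncancer subjects in studies B1371010 and B1371014 (n = 49; 1937 plasma concentrations). Structure: 2-compartment, first-order absorption and elimination, allometric body-weight scaling. Estimation by FOCEI. Food entered empirically as a linear covariate on ka. Residual error was proportional across all subjects. Intersubject variability is reported as CV (%).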

[4] = Simulation of steady-state exposure; parameters: species or system human
[5] = cited from earlier work; remark: listed apart in the source
[6] = healthy subjects; cited from earlier work
Ketoconazole = assay type: in vivo, human; conditions: glasdegib 200-mg single dose, ketoconazole 400 mg daily, healthy subjects
[7] = cited from earlier work; remark: listed apart in the source
[8] = cited from earlier work; remark: listed apart in the source
[9] = cited from earlier work; remark: listed apart in the source
[10] = Population pharmacokinetic analysis; assay type: in vivo, human
Method in brief: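 Single-dose intensive plasma sampling to 120 h (B1371001) or 24 h (B1371002), sparse in B1371003; multiple-dose intensive in all. HPLC–MS/MS assay, LLOQ 0.200 ng/mL. SAEM/IMP estimation; proportional residual error on log concentrations; missing covariates imputed as population median.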

[11] = higher; cited from earlier work
[12] = healthy volunteer model vs final model, higher
[13] = healthy volunteer model, n = 49, FOCEI
[14] = glasdegib 200-mg single dose, ketoconazole 400 mg daily, healthy subjects
[15] = bootstrap median, 1000 resampled data sets

## CN1CC[C@@H](NC(=O)Nc2ccc(C#N)cc2)C[C@@H]1c1nc2ccccc2[nH]1 [glasdegib, Glasdegib]
[1]
  Downregulation of GLI1: robust and consistent
[2]
  Absolute oral bioavailability: 77.12%
[3]; healthy volunteer model
  Intersubject variability CL/F: 19.6% (5.8%)
  Intersubject variability Vc/F: 11.0% (52.0%)
  Intersubject variability ka: 53.4% (10.6%)
[3]; [12]
  CL/F in healthy subjects relative to patients with cancer: > 1.6 fold
  ka in healthy subjects relative to patients with cancer: over 13 fold
[3]; healthy volunteer model, all subjects
  Residual error, proportional error: 58.6%
[3]; [13]
  CL/F: 10.1 (4.1%) L/h
  Q/F: 1.92 (11.4%) L/h
  Vc/F: 112 (4.1%) L
  Vp/F: 53.5 (6.9%) L
  ka: 0.79 (8.9%) hour^–1
[3]; healthy volunteer model, FIXED
  Intersubject variability Q/F: 3.2% FIXED
  Intersubject variability Vp/F: 3.2% FIXED
[4]; 10th percentile baseline body weight vs 70 kg
  Exposure increase from CL/F reduction: ~1.1 fold
[4]; 90th percentile baseline body weight
  Simulated fold change in steady-state maximum concentration and area under the curve: ~0.75
[4]; 90th percentile baseline bone marrow blasts
  Exposure increase from CL/F reduction: ~1.1 fold
[4]; strong CYP3A inhibitors
  Increase in area under the curve: ~1.4 fold
[5]; 100 mg dose
  Radiolabeled dose recovered in feces (mean): 41.7%
  Radiolabeled dose recovered in urine (mean): 48.9%
[5]
  Renal contribution to elimination: around 17%
[5]; of the 100 mg dose
  Unchanged glasdegib recovered in feces: 19.5%
  Unchanged glasdegib recovered in urine: 17.2%
[6]
  Effect of high-fat meal or proton pump inhibitors on PK: not affected in a clinically relevant manner
Ketoconazole
  Decrease in CL/F with ketoconazole: 58%
[7]; 5-600 mg QD, single and multiple daily dosing
  Dose proportionality of plasma exposure: dose‐proportional increase in plasma exposure
[7]; oral, patients
  Maximum tolerated dose (MTD): 400 mg QD
[8]
  Plasma exposures with a strong CYP3A inhibitor: increased
[8]; [14]
  Increase in AUC extrapolated to infinity with ketoconazole vs glasdegib alone: 140%
  Increase in maximum plasma concentration with ketoconazole vs glasdegib alone: 40%
[9]
  Plasma exposures with a strong CYP3A4 inducer: decreased
[10]; bootstrap median
  Residual error, proportional error, Hematologic: 65.7%
  Residual error, proportional error, Solid tumors: 59.3%
[10]; [15]
  CL/F: 6.23 L/h
  Q/F: 1.58 L/h
  Vc/F: 3.52 L
  Vp/F: 296.04 L
  ka: 0.06 hour^–1
  θBPBL: –0.004
  θCYPmod: –0.18
  θCYPstrong: –0.31
  θWNCL: 0.41
  θsolid on Q/F: –0.69
  θsolid on Vp/F: –0.81
[10]; covariate analysis
  Effect of age, sex, race and hepatic function on glasdegib PK parameters: not found to be significant covariates
[10]; final model estimate
  Residual error, proportional error, Hematologic: 65.8%
  Residual error, proportional error, Solid tumors: 59.5%
[10]; from population median 38.2%, CL/F decreases as blasts increase
  Change in CL/F per 1% change in baseline percentage bone marrow blasts: 0.4%

## Cc1c(C(=O)Nc2ccc(N3C[C@@H](C)O[C@@H](C)C3)nc2)cccc1-c1ccc(OC(F)(F)F)cc1 [sonidegib, Sonidegib]
[11]
  Clearance in healthy subjects relative to patients with cancer: 3 fold
